Test results taken from ChEMBL document CHEMBL1671641, “1,5-benzodiazepines, a novel class of hepatitis C virus polymerase nonnucleoside inhibitors” (Antimicrob Agents Chemother, 2008).
The source made the active and inactive calls. No cut-off for these calls is given here.

Key:
[1] = Cytotoxicity against human HEK293T cells after 72 hrs by resazurin assay; assay type: cell-based, HEK-293T
Outline: (§1)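 Cells were tested against eight serial fourfold dilutions for 72 h, at 3,000 cells/well for HEK293T and 4,000 cells/well for HepG2. Viability was read by resazurin staining. Values are means ± SD from two to eight independent experiments in quadruplicate.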

[2] = Cytotoxicity against CMV-Luc transfected human HuH7 cells after 5 days; assay type: cell-based, Huh-7; settings: huh-7, 120 h, 120 h
MT4 [3] = assay: Cytotoxicity against LTR-Luc transfected human MT4 cells […] after 3 days by ATPLite assay; assay type: cell-based; settings: mt4, 72 h, 72 h
Hepatitis C virus [4] = assay: Ratio of EC50 for Hepatitis C virus 796 infected in HuH7 cells to EC50 for Hepatitis C virus 796 harboring NNI C316Y mutant site in NS5B infected in HuH7 cells; assay type: functional, Hepacivirus hominis, Huh-7
Outline: (§2)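 NS5B NNI-site mutations were introduced into the genotype 1b ET subgenomic luciferase replicon by site-directed mutagenesis. RNA was made by in vitro transcription and tested in a transient-replication assay.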

[5] = (§3) Cytotoxicity against human MT4 cells after 3 days by ATPLite assay; assay type: cell-based; settings: MT4 cells
Outline: (§4)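 MT4 cells, 5,000 per well, were incubated 3 days at 37°C with eight serial fourfold compound dilutions. Cytotoxicity was read as intracellular ATP by ATPlite 1step luminescence. Values are means ± SD from two to eight independent experiments in quadruplicate.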

Hepatitis C virus [6] = assay: Ratio of EC50 for Hepatitis C virus 796 infected in HuH7 cells to EC50 for Hepatitis C virus 796 harboring NNI H95R mutant site in NS5B infected in HuH7 cells; assay type: functional, Hepacivirus hominis, Huh-7; outline: as §2
Hepatitis C virus [7] = assay: Ratio of EC50 for Hepatitis C virus 796 infected in HuH7 cells to EC50 for Hepatitis C virus 796 harboring NNI M414Q mutant site in NS5B infected in HuH7 cells; assay type: functional, Hepacivirus hominis, Huh-7; outline: as §2
[8] = Cytotoxicity against human HuH7 cells after 5 days by resazurin assay; assay type: cell-based, Huh-7
Outline: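 Subconfluent HCV 1b subgenomic replicon cells, 500 per well and grown without G418, were incubated for 5 days with eight serial fourfold compound dilutions. Viability was read by resazurin. Values are means ± SD from two to eight independent experiments in quadruplicate.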

Hepatitis C virus [9] = assay: Inhibition of Hepatitis C virus 1b J4 recombinant NS5B Cdelta 21 RNA dependent RNA polymerase overexpressed in Escherichia coli BL21 (DE3) assessed as [alpha-33P]UTP incorporation by RdRp primer-independent transcription assay; parameters: species or system Hepatitis C virus subtype 1b
Outline: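 De novo (primer-independent) RdRp assay: 190 nM NS5BΔ21 (1b J4) with 86 nM HCV 3′ UTR template RNA, 0.5 mM each ATP/GTP/CTP, 10 μM UTP plus [α-³³P]UTP, in 20 mM Tris-HCl pH 7.5, 1 mM DTT, 5 mM MgCl₂, 20 mM NaCl. Incubated 2 h at room temperature, stopped with EDTA/tRNA, TCA-precipitated on filters, and scintillation-counted. Quadruplicate.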

Hepatitis C virus [10] = assay: Ratio of EC50 for Hepatitis C virus 796 infected in HuH7 cells to EC50 for Hepatitis C virus 796 harboring NNI M423T mutant site in NS5B infected in HuH7 cells; assay type: functional, Hepacivirus hominis, Huh-7; outline: as §2
Hepatitis C virus [11] = assay: Ratio of EC50 for Hepatitis C virus 796 infected in HuH7 cells to EC50 for Hepatitis C virus 796 harboring NNI Y448A mutant site in NS5B infected in HuH7 cells; assay type: functional, Hepacivirus hominis, Huh-7; outline: as §2
Hepatitis C virus [12] = assay: Antiviral activity against Hepatitis C virus 1b infected in human HuH7 cells assessed as inhibition of viral replication after 3 days by luciferase reporter assay; assay type: functional, organism-based, Hepacivirus hominis, genotype 1b, Huh-7; settings: huh-7
Outline: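 HCV 1b subgenomic luciferase reporter replicon (clone ET) cells, 2,500 per well, were exposed to a nine-point 1/4 dilution series for 3 days. Replication was read as luciferase activity. Values are means ± SD from 2 to 23 independent experiments run in quadruplicate.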

Translocator protein = Translocator protein (Homo sapiens, UniProt P30536); assay: Inhibition of peripheral benzodiazepine BZD receptor by radioligand binding assay
Outline: (§5)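 Radioligand binding assays for the GABA-A central BZD receptor and the peripheral BZD receptor were run as a single experiment in duplicate.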

[13] = (§6) Cytotoxicity against human HepG2 cells after 72 hrs by resazurin assay; assay type: cell-based; settings: HepG2 cells; outline: as §1
Hepatitis C virus [14] = assay: Inhibition of Hepatitis C virus 1b J4 recombinant NS5B Cdelta 21 RNA dependent RNA polymerase overexpressed in Escherichia coli BL21 (DE3) by RdRp primer-dependent transcription assay; parameters: species or system Hepatitis C virus subtype 1b
[15] = Inhibition of Gamma-aminobutyric acid type-A (GABAA) receptor by radioligand binding assay; outline: as §5
Hepatitis C virus [16] = assay: Ratio of EC50 for Hepatitis C virus 796 infected in HuH7 cells to EC50 for Hepatitis C virus 796 harboring NNI P495L mutant site in NS5B infected in HuH7 cells; assay type: functional, Hepacivirus hominis, Huh-7; outline: as §2
MT4 [17] = assay: as §3; assay type: cell-based; settings: mt4, 72 h, 72 h; outline: as §4
HepG2 = assay: as §6; assay type: cell-based; settings: hepg2, 72 h, 72 h; outline: as §1
Hepatitis C virus [18] = assay: Inhibition of Hepatitis C virus 1b J4 recombinant NS5B Cdelta 21 RNA dependent RNA polymerase mediated formation of first phosphodiester bond during the polymerization reaction at 10 uM after 60 mins; settings: Hepatitis C virus subtype 1b
Outline: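 Buffer was 50 mM HEPES pH 7.5, 5 mM MgCl2, 5 mM MnCl2, 10 mM KCl, 1 mM DTT, at room temperature. In the time course, incubation was lengthened with inhibitor held at 10 μM. Products were phenol-extracted, ethanol-precipitated, denatured 3 min at 95°C, run on 8 M urea–20% polyacrylamide gels, and imaged.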

Translocator protein, sequence (P30536 whole entry): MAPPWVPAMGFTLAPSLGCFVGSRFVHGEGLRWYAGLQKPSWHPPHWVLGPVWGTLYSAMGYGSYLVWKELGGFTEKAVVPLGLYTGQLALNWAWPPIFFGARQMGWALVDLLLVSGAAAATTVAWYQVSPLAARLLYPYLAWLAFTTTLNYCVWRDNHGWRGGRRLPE

Q: Which results are given for `CC(=O)N1c2cccc(O)c2NC2=C(C(=O)CC(C)(C)C2)C1c1ccc(OCc2ccccc2)cc1Cl` (single isomer, unassigned; 7a)?
A: CC50 at 72 h [1]: > 25 µM; CC50 [2]: 12.8 µM; CC50 (MT4 [3]): 16.2 µM; fold change (FC) (Hepatitis C virus [4]): 10; CC50 at 72 h [5]: 56.5 µM; fold change (FC) (Hepatitis C virus [6]): 10; fold change (FC) (Hepatitis C virus [7]): 10; CC50 at 120 h ([8]; HuH7 cells): 46.2 µM; IC50 (Hepatitis C virus [9]): 0.05 µM; fold change (FC) (Hepatitis C virus [10]): 10; fold change (FC) (Hepatitis C virus [11]): 10; EC50 (Hepatitis C virus [12]): 1.2 µM; IC50 (Translocator protein): > 30 µM; CC50 at 72 h [13]: 31.2 µM; IC50 (Hepatitis C virus [14]): 0.05 µM; IC50 [15]: > 30 µM; fold change (FC) (Hepatitis C virus [16]): 10

Q: Which CC50 [2] does the source give for `CC(=O)N1c2cccc(O)c2NC2=C(C(=O)CC(C)(C)C2)C1c1ccc(OCc2ccccc2)cc1Cl` (single isomer, unassigned; 7b) here?
A: 10.1 µM

Q: And the CC50 (MT4 [3])?
A: 14.4 µM

Q: And the CC50 (MT4 [17])?
A: 38.4 µM

Q: What about the CC50 ([8]; huh-7, 120 h, 120 h) of the same molecule?
A: 23.8 µM

Q: And the IC50 (Hepatitis C virus [9])?
A: 18.5 µM

Q: And the EC50 (Hepatitis C virus [12])?
A: 2.1 µM

Q: What about the CC50 (HepG2) of the same molecule?
A: > 25 µM

Q: And the IC50 (Hepatitis C virus [14])?
A: 12.5 µM

Q: With `CC(=O)N1c2ccccc2NC2=C(C(=O)CC(C)(C)C2)C1c1ccc(OCc2ccccc2)c(Cl)c1` (single isomer, unassigned; 4a) as the molecule, how does the inhibition (Hepatitis C virus [18]) read?
A: Active
